# Source: ChEMBL document CHEMBL3244066, “Inhibition of histidine decarboxylase. Derivatives of histidine” (J Med Chem, 1977)
# Peptide text beside a SMILES is read from it.
# Target: T1, Histidine decarboxylase (Rattus norvegicus, UniProt P16453)
# T1 sequence (P16453 whole entry): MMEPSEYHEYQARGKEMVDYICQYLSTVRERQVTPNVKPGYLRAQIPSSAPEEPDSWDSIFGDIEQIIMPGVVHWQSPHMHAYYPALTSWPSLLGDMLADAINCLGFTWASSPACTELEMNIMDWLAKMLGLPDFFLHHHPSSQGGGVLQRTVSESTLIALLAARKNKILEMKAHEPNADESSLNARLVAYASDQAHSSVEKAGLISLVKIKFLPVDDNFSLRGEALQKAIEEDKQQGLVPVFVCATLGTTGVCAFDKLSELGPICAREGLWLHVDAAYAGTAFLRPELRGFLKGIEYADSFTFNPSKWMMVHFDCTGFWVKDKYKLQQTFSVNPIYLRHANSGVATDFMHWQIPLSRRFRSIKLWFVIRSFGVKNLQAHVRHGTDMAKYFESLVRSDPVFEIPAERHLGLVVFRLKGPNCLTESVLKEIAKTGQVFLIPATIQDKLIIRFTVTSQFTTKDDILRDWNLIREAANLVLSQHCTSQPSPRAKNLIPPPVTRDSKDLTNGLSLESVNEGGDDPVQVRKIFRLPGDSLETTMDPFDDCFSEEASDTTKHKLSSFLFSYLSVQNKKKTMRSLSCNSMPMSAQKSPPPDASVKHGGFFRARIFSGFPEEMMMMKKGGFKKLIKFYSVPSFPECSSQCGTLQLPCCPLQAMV
# Experiment: Inhibition of histidine decarboxylase in Sprague-Dawley rat stomach assessed as decrease in 14CO2 production using L-histidine-carboxyl-14C as substrate by Dixon plot analysis
# In short: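 Ki from a Dixon plot of reciprocal activity versus inhibitor concentration. Used the ammonium sulfate–fractionated rat stomach extract, 0.24 mM L-histidine-carboxyl-14C, 0.03 mM PLP, pH 6.9 phosphate, 30 min at 37 °C, and Hyamine trapping of 14CO2 with scintillation counting. Inhibitor was run in duplicate at four concentrations from 1 to 50 μM.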
row,Ki [nM],SMILES
1,1800,COC(=O)[C@@H](N)Cc1c[nH]cn1

# Target: T2, Histidine decarboxylase (Rattus norvegicus) (UniProt P16453)
# T2 sequence (whole entry): T1 sequence (P16453 whole entry)
# Experiment: Inhibition of histidine decarboxylase in Sprague-Dawley rat stomach assessed as decrease in 14CO2 production using L-histidine-carboxyl-14C as substrate at 0.004 mM by scintillation counting analysis
# In short: (§1)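 Enzyme from rat stomach: homogenized in 0.1 M K phosphate–0.1 mM pyridoxal phosphate, pH 6.9, at 0–4 °C. Then 39 000g and 100 000g spins and a 20–45% ammonium sulfate cut. Assayed in triplicate with 0.05 M K phosphate, pH 6.9, 0.03 mM PLP and 0.24 mM L-histidine-carboxyl-14C (final) for 30 min at 37 °C. Inhibitors were fresh in water, generally 0.1 mM. HCl-released 14CO2 was trapped on Hyamine paper for 1 h and counted. % inhibition was taken after blank subtraction.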
row,inhibition [%],SMILES
1,50,COC(=O)[C@@H](N)Cc1c[nH]cn1

# Target: T2, Histidine decarboxylase (Rattus norvegicus)
# Experiment: Inhibition of histidine decarboxylase in Sprague-Dawley rat stomach assessed as decrease in 14CO2 production using L-histidine-carboxyl-14C as substrate at 0.13 mM by scintillation counting analysis
# In short: as §1
row,inhibition [%],SMILES
1,9,O=C(O)CCc1c[nH]cn1
2,0,O=C(O)[C@@H](O)Cc1c[nH]cn1

# Target: T2, Histidine decarboxylase (Rattus norvegicus)
# Experiment: Inhibition of histidine decarboxylase in Sprague-Dawley rat stomach assessed as decrease in 14CO2 production using L-histidine-carboxyl-14C as substrate at 0.32 mM by scintillation counting analysis
# In short: as §1
row,inhibition [%],SMILES
1,50,C[C@](N)(Cc1c[nH]cn1)C(=O)O

# Target: T2, Histidine decarboxylase (Rattus norvegicus)
# Experiment: Inhibition of histidine decarboxylase in Sprague-Dawley rat stomach assessed as decrease in 14CO2 production using L-histidine-carboxyl-14C as substrate at 0.012 mM by scintillation counting analysis
# In short: as §1
row,inhibition [%],SMILES
1,50,CCOC(=O)[C@@H](N)Cc1c[nH]cn1

# Target: T2, Histidine decarboxylase (Rattus norvegicus)
# Experiment: Inhibition of histidine decarboxylase in Sprague-Dawley rat stomach assessed as decrease in 14CO2 production using L-histidine-carboxyl-14C as substrate at 0.10 mM by scintillation counting analysis
# In short: as §1
row,SMILES,inhibition [%]
1,COC(=O)CCc1c[nH]cn1,10
2,COC(=O)[C@@H](N)Cc1nc[nH]c1[N+](=O)[O-],3
3,C[n+]1c[nH]cc1C[C@H](N)C(=O)O,0
4,Cn1cnc(C[C@H](N)C(=O)O)c1,0
5,N[C@@H](Cc1cnc[nH]1)C(=O)NO,14
6,N[C@@H](Cc1nc[nH]c1[N+](=O)[O-])C(=O)O,0
7,CCCC(Cc1c[nH]cn1)(C(=O)OC)[N+](=O)[O-] (racemic),32
8,CCCC(N)(Cc1c[nH]cn1)C(=O)OC (racemic),2
9,CCCCC(Cc1c[nH]cn1)(C(=O)OC)[N+](=O)[O-] (racemic),24
10,CCCCC(N)(Cc1c[nH]cn1)C(=O)O (racemic),3
11,CCCCC(N)(Cc1c[nH]cn1)C(=O)OC (racemic),0
12,CCOC(=O)C(CC)(Cc1c[nH]cn1)[N+](=O)[O-] (racemic),5
13,CCOC(=O)C(Cc1c[nH]cn1)(c1ccccc1)[N+](=O)[O-] (racemic),22
14,CCOC(=O)C(N)(CC)Cc1c[nH]cn1 (racemic),13
15,COC(=O)C(C)(Cc1c[nH]cn1)[N+](=O)[O-] (racemic),25
16,COC(=O)C(C)(N)Cc1c[nH]cn1 (racemic),3
17,Cc1nc(CC(N)C(=O)O)c[nH]1 (racemic),0
18,O=C(O)C(Br)Cc1cnc[nH]1 (racemic),13

# Other lines, results leading:
row,inhibition [%],SMILES
1,19,C[C@](N)(Cc1c[nH]cn1)C(=O)O
2,0,N[C@@H](Cc1c[nH]cn1)C(=O)NCC(=O)O (H-His-Gly-OH)
3,62,CCCCOC(=O)C(N)Cc1c[nH]cn1 (racemic)
4,22,CCCOC(=O)C(N)Cc1c[nH]cn1 (racemic)
5,0,CNC(=O)C(N)Cc1c[nH]cn1 (racemic)

# Target: T2, Histidine decarboxylase (Rattus norvegicus)
# Experiment: Inhibition of histidine decarboxylase in Sprague-Dawley rat stomach assessed as decrease in 14CO2 production using L-histidine-carboxyl-14C as substrate at 0.50 mM by scintillation counting analysis
# In short: as §1
row,inhibition [%],SMILES
1,0,CC(=O)N[C@@H](Cc1c[nH]cn1)C(=O)O
